Source: PubChem BioAssay (Johns Hopkins Ion Channel Center)
Compounds with a hit are over-represented: about 3.5% of the library has one in this group of screens.
RGS4 inh: inhibitors of human RGS4. P49798. HEK293 M3R/RGS4 inducible, Fluo-4 calcium flux; stronger effect = higher value; triggered by carbachol at its EC20. B-score at 10 µM. hit rate 0.45% among 310,000. AID 463165;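 active = B-score, a plate-corrected calcium signal, over three deviations above library mean, with baseline fluorescence within five deviations of library mean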;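 also: RGS4 expression induced by doxycycline in cells with stable M3 receptor; B-score is computed from the integrated fluorescence ratio over baseline after carbachol; higher B-score means a larger calcium signal and so more RGS4 inhibition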
Target sequence (P49798 whole entry, looked up): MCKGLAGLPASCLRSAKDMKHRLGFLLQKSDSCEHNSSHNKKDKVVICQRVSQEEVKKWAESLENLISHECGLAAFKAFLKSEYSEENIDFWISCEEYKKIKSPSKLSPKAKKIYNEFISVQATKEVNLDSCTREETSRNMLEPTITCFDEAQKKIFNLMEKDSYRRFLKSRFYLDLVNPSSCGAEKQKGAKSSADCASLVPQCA
MrgX1 PAM: allosterically activates human MrgX1 receptor signaling; MrgX1-HEK293, Fluo-4 calcium flux, FDSS; stronger effect = higher value; AID 588675; Q96LB2; hit rate 0.63% among 310,000; B-score at 10 µM;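 active = plate-corrected calcium response at least 3 library SD above typical, normal starting fluorescence, not activating the receptor alone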;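 also: compound read alongside a low EC10 to EC30 dose of BAM8-22 agonist; peak minus trough fluorescence over baseline measured at the second addition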
Target sequence (Q96LB2 whole entry, looked up): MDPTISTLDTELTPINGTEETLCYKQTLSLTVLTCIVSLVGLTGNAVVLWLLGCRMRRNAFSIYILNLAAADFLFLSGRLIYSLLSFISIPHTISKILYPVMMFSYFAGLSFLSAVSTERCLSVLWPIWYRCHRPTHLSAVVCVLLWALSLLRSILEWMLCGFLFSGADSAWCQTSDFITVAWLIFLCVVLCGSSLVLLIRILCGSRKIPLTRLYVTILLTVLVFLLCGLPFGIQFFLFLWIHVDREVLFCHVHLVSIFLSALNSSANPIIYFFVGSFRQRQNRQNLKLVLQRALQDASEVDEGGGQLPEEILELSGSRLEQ
MrgX1 antag: antagonists of human MrgX1 receptor; Q96LB2; MRGX1-HEK293 calcium flux, Fluo-4, BAM8-22 antagonism; stronger effect = lower value; B-score at 10 µM; hit rate 1.3% among 310,000; AID 588676;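 active = calcium-response B-score plate-corrected more than 3 library SD below zero, starting fluorescence within 5 deviations, no agonist response on first addition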;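 also: peak minus trough fluorescence over baseline after final BAM8-22 challenge near maximal dose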
MrgX1 ag: activates human MrgX1 receptor signaling. Q96LB2. MrgX1-HEK293 cells, Fluo-4 calcium fluorescence, agonist mode; stronger effect = higher value. B-score at 10 µM. hit rate 0.44% among 310,000. AID 588627;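 active = calcium response B-score plate-corrected fluorescence ratio at least 3 library SD, with starting fluorescence B-score inside 5 SD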
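Material – MrgX1-expressing HEK293 cells · Input – 15,000 cells seeded per well · Dosing – compound as first of three additions · Times – overnight seeding, then 1 h dark dye loading · Measured by – kinetic Fluo-4 NW fluorescence of intracellular calcium · Read-out – B-scored fluorescence response ratio · Benchmarks – positive and negative control wells on each plate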
RGS4 pot: potentiators or activators of RGS4. HEK293 M3R/inducible RGS4, carbachol calcium flux Fluo4; stronger effect = lower value. hit rate 0.92% among 310,000. AID 463111. B-score at 10 µM;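 active = B-score of the integrated calcium signal more than 4 SD below the library mean, with starting fluorescence not abnormally high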;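 also: negative B-score means reduced calcium response which marks RGS4 activation or potentiation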
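Assay system: HEK293 FlpIn-TREx cells, stable M3R, doxycycline-inducible RGS4 / Probe or stimulus: carbachol, ECmax concentration / Times: overnight RGS4 induction, 30 min dye load 37 °C, 20 min compound RT / Signal: kinetic calcium fluorescence imaging with Fluo4-AM dye, 2 µM / Measure: Agonist-evoked peak-minus-minimum fluorescence over baseline, integrated ratio, B score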
RGS4 act valid: confirmation of RGS4 activators | AID 602282 | shares compounds with RGS4 pot | HEK293 M3R/RGS4 inducible, carbachol calcium flux Fluo4 | hit rate 89% among 1,100 | inhibition, % at 10 µM;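 active = inhibition above 3 SD of the buffer control wells, cut at about 41% in these data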;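 also: signal is the integrated peak-minus-minimum Fluo4 fluorescence over baseline ratio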
RGS4 act ctr: activity in cells without induced RGS4 expression; inhibition, % at 10 µM; AID 602283; shares compounds with RGS4 pot; HEK293 M3R non-induced RGS4, Fluo4 calcium flux; after carbachol challenge at its EC90; hit rate 82% among 1,100;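 active = inhibition exceeding 3 SD of buffer-only control wells, cut at about 26% in these data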;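 also: percent drop in integrated peak-minus-baseline over baseline Fluo4 ratio after carbachol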
An asterisk follows results filed as active.

For CC1Cc2ccccc2N1S(=O)(=O)c1cccc(C(=O)NCCCO)c1 (stereo unspecified) the results were RGS4 inh inactive, MrgX1 PAM inactive, MrgX1 antag inactive, MrgX1 ag inactive and RGS4 pot inactive.
NS(=O)(=O)c1ccc(CNC(=O)/C=C/c2ccc(Cl)c(Cl)c2)cc1 was read as RGS4 inh inactive, MrgX1 PAM inactive, MrgX1 antag inactive, MrgX1 ag inactive and RGS4 pot inactive.
OCCC1CN(C/C(Cl)=C/c2ccccc2)CCN1C1CCCC1 (stereo unspecified) was read as RGS4 inh inactive, MrgX1 PAM inactive, MrgX1 antag inactive, MrgX1 ag inactive, RGS4 pot -10*, RGS4 act valid 70* and RGS4 act ctr 84*.
For CNC(=S)N/N=C1\C(=O)c2cccc3cccc1c23 the results were RGS4 inh inactive, MrgX1 PAM inactive, MrgX1 antag inactive, MrgX1 ag inactive, RGS4 pot -7.8*, RGS4 act valid 0 and RGS4 act ctr 0.
For Cc1ccc(C(=O)Nc2ccc(CN3CCCCC3)cc2)c(C)c1 the results were RGS4 inh inactive, MrgX1 PAM inactive, MrgX1 antag inactive, MrgX1 ag inactive, RGS4 pot -8.5*, RGS4 act valid 55* and RGS4 act ctr 84*.
`CCOC(=O)C1=c2/c(=C/c3ccncc3)c(N)c(C(=O)OC)n2C(=O)C(c2ccncc2)S1` (stereo unspecified) gave RGS4 inh inactive, MrgX1 PAM inactive, MrgX1 antag inactive, MrgX1 ag inactive and RGS4 pot inactive.
For CN1CCN(C2CCCCC2NS(=O)(=O)c2ccc(Cl)cc2)CC1 (stereo unspecified) the results were RGS4 inh inactive, MrgX1 PAM inactive, MrgX1 antag inactive, MrgX1 ag inactive and RGS4 pot inactive.
CSCC[C@H](NC(=O)OC(C)(C)C)C(=O)N/N=C/c1ccc2nccnc2c1 was read as RGS4 inh inactive, MrgX1 PAM inactive, MrgX1 antag inactive, MrgX1 ag inactive, RGS4 pot -12*, RGS4 act valid 0 and RGS4 act ctr 0.
For COc1ccc(-c2c(-c3ccc(O)cc3O)n[nH]c2C)cc1OC the results were RGS4 inh inactive, MrgX1 PAM inactive, MrgX1 antag inactive, MrgX1 ag inactive and RGS4 pot inactive.
`Cc1noc(C)c1S(=O)(=O)N(CC(=O)NCc1ccc2c(c1)OCO2)c1ccc(C(C)C)cc1` gave RGS4 inh inactive, MrgX1 PAM inactive, MrgX1 antag inactive, MrgX1 ag inactive, RGS4 pot -8.3*, RGS4 act valid 0 and RGS4 act ctr 0.
COc1ccc2nc3c(cc2c1)c(NC(=O)c1cccs1)nn3CC(C)C was read as RGS4 inh inactive, MrgX1 PAM inactive, MrgX1 antag inactive, MrgX1 ag inactive, RGS4 pot -8.5*, RGS4 act valid 86* and RGS4 act ctr 61*.
For O=C(NCCOc1ccc(F)cc1)c1ccccc1SCc1ccccc1 the results were RGS4 inh inactive, MrgX1 PAM inactive, MrgX1 antag inactive, MrgX1 ag inactive, RGS4 pot -7.7*, RGS4 act valid 92* and RGS4 act ctr 74*.
Screening COc1ccc(CCC(C)N2CCC(Oc3ccc(C(=O)N4CCCC4)cc3)CC2)cc1 (stereo unspecified) returned RGS4 inh inactive, MrgX1 PAM inactive, MrgX1 antag inactive, MrgX1 ag inactive, RGS4 pot -7.6*, RGS4 act valid 84* and RGS4 act ctr 44*.
Screening CCN1CCN(CCn2c(=S)[nH]c3ccccc3c2=O)CC1 returned RGS4 inh inactive, MrgX1 PAM inactive, MrgX1 antag inactive, MrgX1 ag inactive, RGS4 pot -7.8*, RGS4 act valid 85* and RGS4 act ctr 59*.
`Cc1ccsc1C(=O)N1CCCC(CO)(Cc2ccccc2F)C1` (stereo unspecified) gave RGS4 inh inactive, MrgX1 PAM inactive, MrgX1 antag inactive, MrgX1 ag inactive and RGS4 pot inactive.
